Biological target: Human immunodeficiency virus type 1 protease (Human immunodeficiency virus 1) (UniProt Q72874)
Test: Inhibition of HIV1 protease at 5 uM
Summary of the method: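 Crude click-reaction DMSO mixtures (azide-alkyne, CuSO4 with copper turning, 1:1 tBuOH/H2O, 50 °C, 5 days) diluted to 5 µM in 0.1 M MES, 0.2 M NaCl, pH 5.25, 5% glycerol; HIV-1 protease 20 µg/mL plus fluorogenic substrate 50 µM added; fluorescence read directly in microplate; percent inhibition; TL-3 100 nM positive control.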

SMILES	inhibition [%]
Cc1ccc(Cl)cc1N1CCN(Cc2cn([C@@H](Cc3ccccc3)[C@H](Cc3ccccc3)NC(=O)O[C@@H]3CCOC3)nn2)CC1	71
Cc1ccc(Cl)cc1N1CCN(Cc2cn([C@@H](Cc3ccccc3)[C@H](Cc3ccccc3)NC(=O)CC3CCCC3)nn2)CC1	28
Cc1ccc(Cl)cc1N1CCN(Cc2cn([C@@H](Cc3ccccc3)[C@H](Cc3ccccc3)NC(=O)OC3CCCC3)nn2)CC1	94
Cc1ccc(C)c(N2CCN(Cc3cn([C@@H](Cc4ccccc4)[C@H](Cc4ccccc4)NC(=O)OC4CCCC4)nn3)CC2)c1	94
CC(C)C[C@H](NC(=O)OC1CCCC1)[C@H](Cc1ccccc1)n1cc(CN2CCN(c3cccc(C(F)(F)F)c3)CC2)nn1	50

Biological target: Human immunodeficiency virus type 1 protease (Human immunodeficiency virus 1, UniProt Q72874)
Test: Inhibition of HIV1 protease
Summary of the method: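 HIV-1 protease (SF-2-WTQ7K-Pr construct for the isolated inhibitors) at 20 µg/mL with 50 µM fluorogenic substrate Abz-Thr-Ile-Nle/Phe-(p-NO2)Gln-Arg-NH2, in 0.1 M MES, 0.2 M NaCl, pH 5.25, 5% (v/v) glycerol. Crude mixtures were screened at 5 µM as percent inhibition.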

SMILES	Ki [nM]	IC50 [nM]
Cc1ccc(Cl)cc1N1CCN(Cc2cn([C@@H](Cc3ccccc3)[C@H](Cc3ccccc3)NC(=O)O[C@@H]3CCOC3)nn2)CC1	83	–
Cc1ccc(Cl)cc1N1CCN(Cc2cn([C@@H](Cc3ccccc3)[C@H](Cc3ccccc3)NC(=O)CC3CCCC3)nn2)CC1	> 2500	–
CC[C@H](O)c1c(CN2CCN(c3cc(C)ccc3C)CC2)nnn1[C@@H](Cc1ccccc1)[C@H](Cc1ccccc1)NC(=O)OC1CCCC1	27	–
Cc1ccc(C)c(N2CCN(Cc3nnn([C@@H](Cc4ccccc4)[C@H](Cc4ccccc4)NC(=O)OC4CCCC4)c3[C@@H](C)O)CC2)c1	25	–
Cc1ccc(Cl)cc1N1CCN(Cc2cn([C@@H](Cc3ccccc3)[C@H](Cc3ccccc3)NC(=O)OC3CCCC3)nn2)CC1	23	–
Cc1ccc(C)c(N2CCN(Cc3nnn([C@@H](Cc4ccccc4)[C@H](Cc4ccccc4)NC(=O)OC4CCCC4)c3[Si](C)(C)C)CC2)c1	> 2500	–
CC[C@@H](O)c1c(CN2CCN(c3cc(C)ccc3C)CC2)nnn1[C@@H](Cc1ccccc1)[C@H](Cc1ccccc1)NC(=O)OC1CCCC1	42	–
Cc1ccc(C)c(N2CCN(Cc3cn([C@@H](Cc4ccccc4)[C@H](Cc4ccccc4)NC(=O)OC4CCCC4)nn3)CC2)c1	32	> 25000
CC(C)C[C@H](NC(=O)OC1CCCC1)[C@H](Cc1ccccc1)n1cc(CN2CCN(c3cccc(C(F)(F)F)c3)CC2)nn1	86	–
